Assays:
[1] = AUC in C57BL/6 mouse at 50 mg/kg, po administered as single dose measured up to 24 hrs by LC/MS analysis; type: ADME, organism-based; parameters: route oral, dose 50 mg/kg, time <=24; details: in vivo
How it was run: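 Plasma drug concentration followed over 24 h. Concentrations below LLOQ were entered as half LLOQ. The same formulation was used for a separate intravenous arm at 15 mg/kg.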

[2] = Oral bioavailability in C57BL/6 mouse at 50 mg/kg administered as single dose measured up to 24 hrs by LC/MS analysis; type: ADME, organism-based; details: in vivo
How it was run: (§1)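 Single dose given to mice either intravenously at 15 mg/kg or orally at 50 mg/kg. Plasma drug concentration was followed over 24 h. Concentrations below LLOQ were reported as half LLOQ.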

[3] = mouse, in vivo, po, 50 mg/kg, 24 h
[4] = Toxicity in C57BL/6 mouse assessed as effect on albumin level at 200 mg/kg, po administered as single dose measured after 48 hrs; type: organism-based; details: in vivo
[5] = Toxicity in C57BL/6 mouse assessed as effect on albumin level at 50 mg/kg, po administered as 10 consecutive doses measured after 48 hrs; type: organism-based; details: in vivo
[6] = Toxicity in C57BL/6 mouse assessed as effect on globulin level at 200 mg/kg, po administered as single dose measured after 48 hrs; type: organism-based; details: in vivo
[7] = Toxicity in C57BL/6 mouse assessed as effect on globulin level at 50 mg/kg, po administered as 10 consecutive doses measured after 48 hrs; type: organism-based; details: in vivo
[8] = Toxicity in C57BL/6 mouse assessed as effect on A/G ratio at 200 mg/kg, po administered as single dose measured after 48 hrs; type: organism-based; details: in vivo
[9] = Toxicity in C57BL/6 mouse assessed as effect on A/G ratio at 50 mg/kg, po administered as 10 consecutive doses measured after 48 hrs; type: organism-based; details: in vivo
[10] = Toxicity in C57BL/6 mouse assessed as effect on AST level at 200 mg/kg, po administered as single dose measured after 48 hrs; type: organism-based; details: in vivo
[11] = Toxicity in C57BL/6 mouse assessed as effect on AST level at 50 mg/kg, po administered as 10 consecutive doses measured after 48 hrs; type: organism-based; details: in vivo
[12] = Toxicity in C57BL/6 mouse assessed as effect on ALT level at 200 mg/kg, po administered as single dose measured after 48 hrs; type: organism-based; details: in vivo
[13] = Toxicity in C57BL/6 mouse assessed as effect on ALT level at 50 mg/kg, po administered as 10 consecutive doses measured after 48 hrs; type: organism-based; details: in vivo
[14] = Toxicity in C57BL/6 mouse assessed as effect on alkaline phosphatase level at 200 mg/kg, po administered as single dose measured after 48 hrs; type: organism-based; details: in vivo
[15] = Toxicity in C57BL/6 mouse assessed as effect on alkaline phosphatase level at 50 mg/kg, po administered as 10 consecutive doses measured after 48 hrs; type: organism-based; details: in vivo
[16] = Toxicity in C57BL/6 mouse assessed as effect on total bilirubin level at 200 mg/kg, po administered as single dose measured after 48 hrs; type: organism-based; details: in vivo
[17] = Toxicity in C57BL/6 mouse assessed as effect on total bilirubin level at 50 mg/kg, po administered as 10 consecutive doses measured after 48 hrs; type: organism-based; details: in vivo
[18] = Toxicity in C57BL/6 mouse assessed as effect on BUN at 200 mg/kg, po administered as single dose measured after 48 hrs; type: organism-based; details: in vivo
[19] = Toxicity in C57BL/6 mouse assessed as effect on BUN at 50 mg/kg, po administered as 10 consecutive doses measured after 48 hrs; type: organism-based; details: in vivo
[20] = Toxicity in C57BL/6 mouse assessed as effect on creatinine level at 200 mg/kg, po administered as single dose measured after 48 hrs; type: organism-based; details: in vivo
[21] = Toxicity in C57BL/6 mouse assessed as effect on creatinine level at 50 mg/kg, po administered as 10 consecutive doses measured after 48 hrs; type: organism-based; details: in vivo
[22] = Toxicity in C57BL/6 mouse assessed as effect on BUN/creatinine ratio at 200 mg/kg, po administered as single dose measured after 48 hrs; type: organism-based; details: in vivo
[23] = Toxicity in C57BL/6 mouse assessed as effect on BUN/creatinine ratio at 50 mg/kg, po administered as 10 consecutive doses measured after 48 hrs; type: organism-based; details: in vivo
[24] = Toxicity in C57BL/6 mouse assessed as effect on phosphorous level at 200 mg/kg, po administered as single dose measured after 48 hrs; type: organism-based; details: in vivo
[25] = Toxicity in C57BL/6 mouse assessed as effect on phosphorous level at 50 mg/kg, po administered as 10 consecutive doses measured after 48 hrs; type: organism-based; details: in vivo
[26] = Toxicity in C57BL/6 mouse assessed as effect on glucose level at 200 mg/kg, po administered as single dose measured after 48 hrs; type: organism-based; details: in vivo
[27] = Toxicity in C57BL/6 mouse assessed as effect on glucose level at 50 mg/kg, po administered as 10 consecutive doses measured after 48 hrs; type: organism-based; details: in vivo
[28] = Toxicity in C57BL/6 mouse assessed as effect on calcium level at 200 mg/kg, po administered as single dose measured after 48 hrs; type: organism-based; details: in vivo
[29] = Toxicity in C57BL/6 mouse assessed as effect on calcium level at 50 mg/kg, po administered as 10 consecutive doses measured after 48 hrs; type: organism-based; details: in vivo
[30] = Toxicity in C57BL/6 mouse assessed as effect on sodium level at 200 mg/kg, po administered as single dose measured after 48 hrs; type: organism-based; details: in vivo
[31] = Toxicity in C57BL/6 mouse assessed as effect on sodium level at 50 mg/kg, po administered as 10 consecutive doses measured after 48 hrs; type: organism-based; details: in vivo
[32] = Toxicity in C57BL/6 mouse assessed as effect on potassium level at 200 mg/kg, po administered as single dose measured after 48 hrs; type: organism-based; details: in vivo
[33] = Toxicity in C57BL/6 mouse assessed as effect on potassium level at 50 mg/kg, po administered as 10 consecutive doses measured after 48 hrs; type: organism-based; details: in vivo
[34] = Toxicity in C57BL/6 mouse assessed as effect on Na/K ratio at 200 mg/kg, po administered as single dose measured after 48 hrs; type: organism-based; details: in vivo
[35] = Toxicity in C57BL/6 mouse assessed as effect on Na/K ratio at 50 mg/kg, po administered as 10 consecutive doses measured after 48 hrs; type: organism-based; details: in vivo
[36] = Toxicity in C57BL/6 mouse assessed as effect on chloride level at 200 mg/kg, po administered as single dose measured after 48 hrs; type: organism-based; details: in vivo
[37] = Toxicity in C57BL/6 mouse assessed as effect on chloride level at 50 mg/kg, po administered as 10 consecutive doses measured after 48 hrs; type: organism-based; details: in vivo
[38] = Toxicity in C57BL/6 mouse assessed as effect on cholesterol level at 200 mg/kg, po administered as single dose measured after 48 hrs; type: organism-based; details: in vivo
[39] = Toxicity in C57BL/6 mouse assessed as effect on cholesterol level at 50 mg/kg, po administered as 10 consecutive doses measured after 48 hrs; type: organism-based; details: in vivo
[40] = Toxicity in C57BL/6 mouse assessed as effect on CPK level at 200 mg/kg, po administered as single dose measured after 48 hrs; type: organism-based; details: in vivo
[41] = Toxicity in C57BL/6 mouse assessed as effect on CPK level at 50 mg/kg, po administered as 10 consecutive doses measured after 48 hrs; type: organism-based; details: in vivo
[42] = Toxicity in po dosed C57BL/6 mouse assessed as maximum tolerated dose administered as single dose measured after 48 hrs; type: organism-based; details: in vivo
[43] = Toxicity in po dosed C57BL/6 mouse assessed as maximum tolerated dose administered as 10 consecutive doses measured after 48 hrs; type: organism-based; details: in vivo
[44] = Toxicity in C57BL/6 mouse assessed as effect on WBC level at 50 mg/kg, po administered as 10 consecutive doses measured after 48 hrs; type: organism-based; details: in vivo
[45] = Toxicity in C57BL/6 mouse assessed as effect on RBC level at 50 mg/kg, po administered as 10 consecutive doses measured after 48 hrs; type: organism-based; details: in vivo
[46] = Toxicity in C57BL/6 mouse assessed as effect on HGB level at 50 mg/kg, po administered as 10 consecutive doses measured after 48 hrs; type: organism-based; details: in vivo
[47] = Toxicity in C57BL/6 mouse assessed as effect on HCT level at 50 mg/kg, po administered as 10 consecutive doses measured after 48 hrs; type: organism-based; details: in vivo
[48] = Toxicity in C57BL/6 mouse assessed as effect on MCV level at 50 mg/kg, po administered as 10 consecutive doses measured after 48 hrs; type: organism-based; details: in vivo
[49] = Toxicity in C57BL/6 mouse assessed as effect on MCH level at 50 mg/kg, po administered as 10 consecutive doses measured after 48 hrs; type: organism-based; details: in vivo
[50] = Toxicity in C57BL/6 mouse assessed as effect on MCHC level at 50 mg/kg, po administered as 10 consecutive doses measured after 48 hrs; type: organism-based; details: in vivo
[51] = Toxicity in C57BL/6 mouse assessed as effect on platelet level at 50 mg/kg, po administered as 10 consecutive doses measured after 48 hrs; type: organism-based; details: in vivo
[52] = Toxicity in C57BL/6 mouse assessed as effect on neutrophil level at 50 mg/kg, po administered as 10 consecutive doses measured after 48 hrs; type: organism-based; details: in vivo
[53] = Toxicity in C57BL/6 mouse assessed as effect on lymphocyte level at 50 mg/kg, po administered as 10 consecutive doses measured after 48 hrs; type: organism-based; details: in vivo
[54] = Toxicity in C57BL/6 mouse assessed as effect on monocyte level at 50 mg/kg, po administered as 10 consecutive doses measured after 48 hrs; type: organism-based; details: in vivo
[55] = Toxicity in C57BL/6 mouse assessed as effect on eosinophil level at 50 mg/kg, po administered as 10 consecutive doses measured after 48 hrs; type: organism-based; details: in vivo
[56] = Toxicity in C57BL/6 mouse assessed as effect on basophil level at 50 mg/kg, po administered as 10 consecutive doses measured after 48 hrs; type: organism-based; details: in vivo
[57] = Oral bioavailability in C57BL/6 mouse; type: ADME, organism-based; details: in vivo; how it was run: as §1
[58] = in vivo; details: C57BL/6, mouse, plasma
[59] = test system: HCC95; experiment: Inhibition of colony formation in human HCC95 cells at 10 uM measured after 10 days by nitroblue tetrazolium chloride reagent based assay relative to control; details: HCC95, 240 h

Structure (SMILES): CCN1C(=O)[C@@H](NC(=O)c2cccc(C(F)(F)F)c2)[C@@H](c2ccc(F)cc2)c2c(C)nn(-c3ccccc3)c21 (relative stereo)
- AUC at 24 h [1]: 23.8 µM·h
- F [2]: 36%
- Cmax [3]: 1.15 µM

Structure (SMILES): CCN1C(=O)[C@@H](NC(=O)c2cccc(C(F)(F)F)c2)[C@@H](c2ccc(F)cc2)c2c(CN)nn(-c3ccccc3)c21 (relative stereo)
- Activity [4]: Non-Toxic
- Activity [5]: Non-Toxic
- Activity [6]: Non-Toxic
- Activity [7]: Non-Toxic
- Activity [8]: Non-Toxic
- Activity [9]: Non-Toxic
- Activity [10]: Non-Toxic
- Activity [11]: Non-Toxic
- Activity [12]: Non-Toxic
- Activity [13]: Non-Toxic
- Activity [14]: Non-Toxic
- Activity [15]: Non-Toxic
- Activity [16]: Non-Toxic
- Activity [17]: Non-Toxic
- Activity [18]: Non-Toxic
- Activity [19]: Non-Toxic
- Activity [20]: Non-Toxic
- Activity [21]: Non-Toxic
- Activity [22]: Non-Toxic
- Activity [23]: Non-Toxic
- Activity [24]: Non-Toxic
- Activity [25]: Non-Toxic
- Activity [26]: Non-Toxic
- Activity [27]: Non-Toxic
- Activity [28]: Non-Toxic
- Activity [29]: Non-Toxic
- Activity [30]: Non-Toxic
- Activity [31]: Non-Toxic
- Activity [32]: Non-Toxic
- Activity [33]: Non-Toxic
- Activity [34]: Non-Toxic
- Activity [35]: Non-Toxic
- Activity [36]: Non-Toxic
- Activity [37]: Non-Toxic
- Activity [38]: Non-Toxic
- Activity [39]: Non-Toxic
- Activity [40]: Non-Toxic
- Activity [41]: Non-Toxic
- MTD at 48 h [42]: 200 mg/kg
- MTD at 48 h [43]: 50 mg/kg
- Activity [44]: Non-Toxic
- Activity [45]: Non-Toxic
- Activity [46]: Non-Toxic
- Activity [47]: Non-Toxic
- Activity [48]: Non-Toxic
- Activity [49]: Non-Toxic
- Activity [50]: Non-Toxic
- Activity [51]: Non-Toxic
- Activity [52]: Non-Toxic
- Activity [53]: Non-Toxic
- Activity [54]: Non-Toxic
- Activity [55]: Non-Toxic
- Activity [56]: Non-Toxic
- bioavailability [57]: 92%
- Cmax [3]: 6 µM
- clearance [58]: 20 mL/min/kg
- inhibition at 10 µM [59]: 100%
